Measles CPE: protection of cells from measles virus | Measles virus-infected cells, CPE protection, absorbance | protection (pct of control), % at 4 µM | 1.5% of 140,000 active; in the data active means protection mostly above about 24%, no sharp cut-off; inactive means mostly below about 26%
SDO1 yeast rescue: restores growth of sdo1-depleted yeast; S. cerevisiae sdo1-depleted JHY4D growth rescue, OD600 30 h; stronger effect = higher value; pdr5 snq2 efflux-pump mutant strain; z-score at 10 µM; 0.21% of 140,000 active; AID 817;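 active means z-score above 3 at both the 24 hr and the 30 hr optical density reads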
BB579 growth dn: reduces growth of yeast BB579 in restrictive medium; AID 804; 0.51% of 140,000 active; inhibition, % at 10 µM; S. cerevisiae BB579 growth, OD615, 48 h;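 active means inhibition above a set limit, 3 SD over the mean compound inhibition, cut at about 44% in these data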
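test system = yeast BB579 (DeaD) | buffer or medium = restrictive CSMM-D medium | doses = single compound dose of 10 µM, 0.25% DMSO final | times = 4 h preincubation and 48 h exposure at 30 °C | technique = culture absorbance at 615 nm | benchmarks = amphotericin B 10 µg/mL, positive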
RAM inhibit: inhibitors of the yeast RAM network | inhibition, % at 50 µM | AID 868 | S. cerevisiae dse1pr::URA3 reporter, 5-FOA growth OD615, 2 d; analog-sensitive cbk1-as2 kinase mutant strain | 1.8% of 190,000 active;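 active means inhibition above a set limit, 3 SD over mean compound inhibition, cut at about 8.4% in these data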;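 further: inhibition rescues growth on 5-FOA so higher OD means more RAM inhibition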
Yeast life ext: extends the lifespan of yeast. S. cerevisiae growth with nicotinamide, OD615; deaD strain in restrictive glucose medium. inhibition of the nicotinamide effect, % at 10 µM. 0.68% of 130,000 active;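 active means inhibition above a set limit, placed 3 SD over the median of all compounds, cut at about 26% in these data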
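Measured by: optical density (absorbance) at 615 nm; System: modified budding yeast, DeaD strain; Medium: restrictive CSMM-D dextrose medium; Timing: 4 h preincubation then 48 h treatment at 30 °C.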
A number is an active result; . = inactive; / = not tested or not shown. Rows were chosen to be rich in hits. Some 3.8% of all compounds tested hit in one or more screens of this group.

SMILES | Measles CPE | SDO1 yeast rescue | BB579 growth dn | RAM inhibit | Yeast life ext
CC(C)=CC(=O)Nc1nnc(-c2ccccc2)s1 | . | . | . | . | .
CCn1cnc2sc(C(=O)N(Cc3ccc(N(C)C)cc3)Cc3ccco3)c(C)c2c1=O | 55 | . | . | . | .
O=C(COc1ccccc1)N1CCN(c2ccccc2)CC1 | . | . | . | . | .
COc1ccccc1Nc1ncnc2ccc(C)cc12 | . | . | . | . | .
Cc1ccc(NC(=O)OCc2cc(-c3ccccc3)on2)cc1 | / | / | / | 9.9 | /
COc1ccccc1C(=O)C1CCCN(C(=O)c2cc(CC(C)C)nc(C)n2)C1 (stereo not given) | / | / | / | . | /
CNC(=O)c1cc2c(s1)-c1ccccc1CC2 | / | / | / | . | /
COc1ccc(-c2noc(CCC(=O)Nc3cccc(C)c3)n2)cc1 | . | . | . | . | .
Cc1ccc(C)c(NC(=S)NCCSc2ccc(Cl)cc2)c1 | . | . | . | . | .
Cc1ccc(C(=O)COc2ccccc2-c2ccccc2)cc1 | . | . | . | . | .
CC(C)=CC(=O)Nc1nnc(C)s1 | 38 | . | . | . | /
O=C(CSCc1ccc(F)cc1)N1CCN(c2ccccc2)CC1 | 79 | . | . | . | .
O=C(C1=C[C@H](c2ccc(C(F)(F)F)cc2)C[C@H](OCc2ccc(CO)cc2)O1)N1CCCCCCC1 | / | / | / | . | /
CN(Cc1ccccc1)Cc1nc2c(c(=O)n(C)c(=O)n2C)n1Cc1ccccc1Cl | 53 | . | . | . | .
O=[N+]([O-])c1ccc(S(=O)(=O)NCCc2cn3ccccc3n2)cc1 | . | . | . | . | .
CC(=O)c1ccccc1NC(=O)Cn1c(=O)cnc2ccccc21 | . | . | . | . | .
O=C(CSc1ncnc2scc(-c3ccccc3)c12)N1CCN(c2ccccc2F)CC1 | . | . | . | . | .
Cc1ccc(/C(C#N)=C\c2cn(C)c3ccccc23)cc1 | . | . | . | 8.9 | .
O=C(N/N=C/c1ccsc1)c1ccc2ccccc2n1 | / | / | / | . | /
O=[N+]([O-])c1ccc(N/N=C2/CCCCC2c2ccccn2)cc1 (stereo not given) | . | . | 98 | . | .
CCOc1[nH]n(-c2ccccc2)c(=O)c1C=Nc1ccc(OC)cc1 | / | / | / | 9.0 | /
CCOC(=O)c1cnc(-c2ccccc2)nc1Oc1ccc(Cl)c(Cl)c1 | . | . | . | . | .
CCOC(=O)c1c(-c2ccccc2)csc1NC(=O)CSc1nncs1 | . | . | . | 11 | .
CC(NC(=O)CCCCCN1C(=O)c2ccccc2C1=O)c1ccc2c(c1)CCCC2 (stereo not given) | . | . | . | 9.1 | .
CCOc1ccc(/C=N/NC(=O)CN2CCCCCCC2)cc1 | / | / | / | . | /
SMILES | Measles CPE | SDO1 yeast rescue | BB579 growth dn | RAM inhibit | Yeast life ext
Oc1c(C=NCc2ccccc2)sc2ccccc12 | / | / | / | . | /
O=C(CCS(=O)(=O)c1cccs1)N1CCN(c2ccc(F)cc2)CC1 | . | . | . | . | .
COc1cc(OC)cc(C(=O)N[C@H](C(=O)OCC(=O)Nc2ccc(C(C)C)cc2)C(C)C)c1 | . | . | . | 8.5 | .
Cc1ccc(C2c3c(C)nn(-c4ccc([N+](=O)[O-])cc4)c3N=C3C(=O)Nc4ccccc4N32)cc1 (stereo not given) | / | / | / | 9.9 | /
O=C1CCN(c2ccc([N+](=O)[O-])cc2F)CC1 | / | / | / | . | /
CS(=O)(=O)N1CCN(c2ccccc2[N+](=O)[O-])CC1 | / | / | / | . | /
CCc1nnc(NC(=O)CSc2nnc(-c3ccccc3O)n2-c2ccc(C)cc2C)s1 | . | . | . | 8.5 | .
CCN(CC)C(=O)CSc1nnc([C@H](CCSC)NC(=O)OC(C)(C)C)o1 | . | . | . | . | .
O=C(COC(=O)[C@@H]1CCCN1S(=O)(=O)c1ccccc1F)Nc1ccc(OC(F)F)cc1 | / | / | / | . | /
Cc1cccc(C)c1NC(=S)N(CCCN1CCN(C)CC1)Cc1cccs1 | / | / | / | . | /
COc1cccc(-c2nc(-c3ccc4c(c3)-c3ccccc3S4(=O)=O)c(-c3ccccc3)[nH]2)c1OC | . | . | . | 9.2 | /
c1ccc(-c2noc(CC3CCCCC3)n2)nc1 | / | / | / | . | /
Cc1onc(-c2ccccc2)c1C(=O)NC(=S)NNC(=O)c1ccc(O)cc1O | . | . | 80 | . | .
O=c1cc(-c2ccc([N+](=O)[O-])cc2)c2ccc(O)cc2o1 | / | / | / | . | /
CCOC(=O)c1cc(-c2nnc(-c3ccc(Oc4ccccc4)cc3)o2)c(C)nc1C | . | . | . | . | .
COC(=O)CSc1nc2ccccc2o1 | 42.8 | . | . | . | .
O=C(CN(c1ccccc1F)S(=O)(=O)c1ccccc1)N1CCCCCC1 | . | . | . | . | .
CCCCOCC1CN(c2ccccc2)C(=O)CS1 (stereo not given) | . | . | . | . | .
CCC(=O)NNc1ncnc2ccccc12 | 92 | . | . | . | .
CCOC(=O)c1[nH]c2ccc(OCC)cc2c1NC(=O)CN1CCC2(CC1)OCCO2 | . | . | . | . | 57
O=C(C1CC(=O)N(C2CCCCC2)C1)N1CCc2ccccc21 (stereo not given) | / | / | / | . | /
CCCCCNc1c(C(=O)OCC)c(=O)[nH]c2ccccc12 | 36 | . | . | . | .
CCOC(=O)c1cc2sccc2n1CC(=O)N1CCc2ccccc21 | . | . | . | . | .
COc1ccc(CCNS(=O)(=O)c2ccc3c(c2)CC(C)N3C(C)=O)cc1OC (stereo not given) | 38 | . | . | . | .
CCN(CC(=O)NCc1cccs1)C(=O)CCc1c[nH]c2ccccc12 | / | / | / | . | /
SMILES | Measles CPE | SDO1 yeast rescue | BB579 growth dn | RAM inhibit | Yeast life ext
CNc1ccc(/C=C/C(=O)c2ccc3c(c2)OCCO3)cc1[N+](=O)[O-] | . | . | . | 9.0 | .
CCCCC(=O)NNC(=S)NC(=O)CCC | . | . | 78 | . | /
CSc1nc(N2CCCC2)c2c(c1C#N)CC(C)(C)OC2 | . | . | . | . | .
COc1cccc(/C=C2\C(=O)N(c3cccc(C)c3)C(=O)c3ccccc32)c1 | . | . | . | . | 48
Cc1cc(C)c(NC(=O)c2cc3c(nc4sccn43)s2)c(C)c1 | 28 | . | . | . | .
O=C(NCc1ccc(Cl)cc1)c1ccc(N2CCCC2=O)cc1 | / | / | / | . | /
COc1cccc(CN2CCNC(=O)C2CC(=O)NCc2cc(C(C)C)no2)c1 (stereo not given) | / | / | / | . | /
COCCNC(=O)[C@@]1(Cc2ccccc2)C=C[C@@H](C)N1C(C)=O | . | . | . | . | .
O=C1NC2(CCCCC2)C(=O)N1CCS(=O)(=O)Oc1ccc(Br)cc1 | / | / | / | 8.8 | /
C=CCO/N=C/C1C(=O)CC(C)(C)CC1=O | . | . | . | . | 39
O=C(O)/C=C/c1cn(Cc2ccccc2)nc1-c1ccccc1 | . | . | . | . | .
COc1cccc(CNC(=O)Cn2cc3c(n2)CCCC3)c1 | . | . | . | . | .
CCCCNC(=O)/C=C/c1ccc(OC)c(Br)c1 | . | . | . | 9.6 | .
Cc1cc(C(=O)Cn2cncn2)c(C)n1CCc1ccc(F)cc1 | 68 | . | . | . | .

Screening results: PubChem BioAssay, several laboratories
